Key:
Caco-2 = experiment: Antiproliferative activity against human Caco2 cells after 72 hrs by MTT assay; assay type: functional, cell-based
[1] = Antimigratory activity in mouse B16F10 cells after 24 hrs by laminin-coated boyden chamber assay; assay type: functional, cell-based; conditions: b16-f10
Outline: (§1)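 Boyden chamber inserts were coated overnight with laminin, fibronectin or vitronectin (human plasma), PBS-washed and blocked 1 h with 0.5% BSA. Cells in DMEM/0.1% BSA were placed in the upper compartment for 24 h with or without compound. Non-migrating cells were wiped off; lower-side cells were methanol-fixed, crystal violet-stained and counted. Run in triplicate. Ki came from Hill fit of dose-log response curves.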

[2] = Antiinvasive activity in mouse B16F10 cells after 24 hrs by matrigel assay in presence of HGF; assay type: functional, cell-based; conditions: b16-f10
Outline: (§2)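 Boyden chamber inserts loaded with Matrigel diluted 33-fold in PBS, with HGF in the lower chamber. Cells resuspended in DMEM with 0.1% BSA were plated in the upper compartment and incubated 24 h with or without compound. Cells on the lower membrane surface were methanol-fixed, crystal violet-stained and counted. % Inh was computed against untreated migration. Run in triplicate. EC50/Ki were obtained by Hill fit of dose-log response curves.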

[3] = Antiproliferative activity against human HuH7 cells after 72 hrs by MTT assay; assay type: functional, cell-based; conditions: Huh-7, 72 h
DU-145 = experiment: Antiproliferative activity against human DU145 cells after 72 hrs by MTT assay; assay type: functional, cell-based
MDA-MB-435 [4] = experiment: Antiinvasive activity in human MDA-MB-435 cells after 24 hrs by matrigel assay in presence of HGF; assay type: functional, cell-based; conditions: read-out: Ki; outline: as §2
[5] = Antiproliferative activity against mouse B16F10 cells after 72 hrs by MTT assay; assay type: functional, cell-based; conditions: B16-F10, 72 h
MDA-MB-435 [6] = experiment: Antimigratory activity in human MDA-MB-435 cells after 24 hrs by fibronectin-coated boyden chamber assay; assay type: functional, cell-based; outline: as §1
MDA-MB-435 [7] = experiment: Antimigratory activity in human MDA-MB-435 cells after 24 hrs by vitronectin-coated boyden chamber assay; assay type: functional, cell-based; outline: as §1
[8] = Antimigratory activity in mouse B16F10 cells after 24 hrs by vitronectin-coated boyden chamber assay; assay type: functional, cell-based; conditions: b16-f10; outline: as §1
MDA-MB-435 [9] = experiment: Antiproliferative activity against human MDA-MB-435 cells after 72 hrs by MTT assay; assay type: functional, cell-based; conditions: MDA-MB-435, 72 h
[10] = Antimigratory activity in mouse B16F10 cells after 24 hrs by fibronectin-coated boyden chamber assay; assay type: functional, cell-based; conditions: b16-f10; outline: as §1
MDA-MB-231 = experiment: Antiproliferative activity against human MDA-MB-231 cells after 72 hrs by MTT assay; assay type: functional, cell-based
MDA-MB-435 [11] = experiment: Antimigratory activity in human MDA-MB-435 cells after 24 hrs by laminin-coated boyden chamber assay; assay type: functional, cell-based; outline: as §1
MDA-MB-435 [12] = experiment: Cytotoxicity against human MDA-MB-435 cells; assay type: cell-based
[13] = Cytotoxicity against mouse B16F10 cells; assay type: cell-based; conditions: b16-f10
[14] = Homo sapiens, Caco-2, 72 h, read-out: IC50
[15] = Homo sapiens, DU-145, 72 h, read-out: IC50
[16] = Homo sapiens, MDA-MB-231, 72 h, read-out: IC50

IC50 (Caco-2; [14]) [nM]	IC50 (DU-145; [15]) [nM]	EC50 (MDA-MB-435 [4]) [nM]	IC50 (MDA-MB-435 [9]) [nM]	IC50 (MDA-MB-231; [16]) [nM]	IC50 (Caco-2; caco-2)	IC50 (DU-145; du-145)	IC50 (MDA-MB-231; mda-mb-231)	Structure (SMILES)	Ki [1] [nM]	Ki [2] [nM]	IC50 [3] [nM]	IC50 [5] [nM]	Ki (MDA-MB-435 [6]) [nM]	Ki (MDA-MB-435 [7]) [nM]	Ki [8] [nM]	Ki [10] [nM]	Ki (MDA-MB-435 [11]) [nM]	Activity (MDA-MB-435 [12])	Activity [13]
20500	215	28	0.55	466				O=[P@@]1(c2ccccc2)O[C@H](COCc2ccccc2)[C@@H](OCc2ccccc2)[C@H](OCc2ccccc2)[C@@H]1I	17	29	229	7.7	29	43	44	16	25		
28600	104	35	0.3	478				O=[P@@]1(c2ccccc2)O[C@H](COCc2ccccc2)[C@@H](OCc2ccccc2)[C@H](OCc2ccccc2)[C@H]1I	16	37	13	4	28	101	35	20	23	Toxic	Toxic
24700	102	13	0.2	445				O=[P@@]1(c2ccccc2)O[C@H](COCc2ccccc2)[C@@H](OCc2ccccc2)[C@H](OCc2ccccc2)[C@@H]1Br	10	17	11.6	4.6	39	46	21	46	34		
29500	86.5	30	0.35	432				O=[P@@]1(c2ccccc2)O[C@H](COCc2ccccc2)[C@@H](OCc2ccccc2)[C@H](OCc2ccccc2)[C@H]1Br	20	32	15.8	3.8	28	78	50	30	42		
24800	226	35	1.6	359				O=[P@@]1(c2ccccc2)O[C@H](COCc2ccccc2)[C@@H](OCc2ccccc2)[C@H](OCc2ccccc2)[C@H]1Cl	13	37	1170	7.7	36	52	380	18	32	Toxic	Toxic
28400	116		0.52	286				O=[P@]1(c2ccccc2)C=C(OCc2ccccc2)[C@H](OCc2ccccc2)[C@@H](COCc2ccccc2)O1			37.5	4.4							
		31	1.45		Not Active	Not Active	Not Active	O=[P@@]1(c2ccccc2)O[C@H](COCc2ccccc2)[C@@H](OCc2ccccc2)[C@H](OCc2ccccc2)[C@H]1F	16	33	12.1	1.7	28	66	40	22	34		
		36						O=[P@@]1(c2ccccc2)O[C@H](COCc2ccccc2)[C@@H](OCc2ccccc2)[C@H](OCc2ccccc2)[C@@H]1Cl	19	35			28	41	34	49	23		

Source: ChEMBL document CHEMBL3632559, “α-Halogenated oxaphosphinanes: Synthesis, unexpected reactions and evaluation as inhibitors of cancer cell proliferation” (Eur J Med Chem, 2015)
